Each structure is given as a SMILES string. “Also recorded” adds a separate entry of the source. Marks after values point to notes of the source that are not given here. A value given as a limit tells only on which side of the number the result lay.

For series [1], the system named is S. aureus ATCC29213. As to the kind of experiment: MIC by microdilution, S. aureus ATCC29213. Particulars: for antibacterial activity in words / antibacterial activity, active / inactive: by MIC with S. aureus ATCC29213; for increase in MIC with added bovine serum albumin: S. aureus ATCC29213. The format is cell-based, Staphylococcus aureus.
Series [2] deals with allosteric site of PBP2a. Particulars: read-out: Kd for binding to the allosteric site of PBP2a; ref [23]; cited from earlier work.
Series [3] in a line: Pharmacokinetics in mice. The format is in vivo. Particulars: for clearance relative to hepatic blood flow: mice.
For series [4] the following is noted: plasma protein binding; ref [26]; cited from earlier work.
Series [5] concerns MRSA strain NRS70. As to the kind of experiment: Time-kill assays. The format is cell-based, Staphylococcus aureus. The conditions noted are these: NRS70, 0.5 to 16 × MIC. Put shortly:
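Cultures of MRSA NRS70 were exposed to the test compound, with a no-antibiotic control tube. At 3, 6, 12 and 24 h, aliquots were plated on LB agar for colony counts, with a detection limit of >50 CFU/mL. A ≥3-log10 drop from the starting inoculum counted as bactericidal. Run in triplicate.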

Series [6] concerns S. haemolyticus ATCC 29970. Description: MIC against Gram-positive organisms. The format is cell-based. Particulars: Staphylococcus haemolyticus, ATCC29970, read-out: MIC S. haemolyticus ATCC 29970.
For series [7] the following is noted: mice, 10 mg/kg iv; ref Bouley [25]; cited from earlier work.

On to `Cc1ccc(C(=O)O)cc1-n1c(/C=C/c2ccc(C#N)cc2)nc2ccccc2c1=O` [compound 75], for which, in series [1], the “antibacterial activity in words” value is given as “retained acceptable MIC values” and the “antibacterial activity, active / inactive” value is given as “active”. For the molecule `CCN1CCN(C(=O)N[C@@H](C(=O)N[C@@H]2C(=O)N3[C@@H]2SC(C)(C)[C@@H]3C(=O)O)c2ccccc2)C(=O)C1=O` [piperacillin], the Kd in series [2] was 400 µM. For `N#Cc1ccc(/C=C/c2nc3ccccc3c(=O)n2-c2cc(C(=O)O)ccc2C(F)(F)F)cc1` [compound 76], in series [1], the “antibacterial activity in words” value is listed as “loss of antibacterial property” and the “antibacterial activity, active / inactive” value was “inactive”. As to `N#Cc1ccc(CSc2nc3ccccc3c(=O)n2-c2cccc(C(=O)O)c2)cc1` [compound 125], in series [1], the “increase in MIC with added bovine serum albumin” value (shortened to “increase in MIC”) is recorded as at most 4 fold. Regarding `C#Cc1ccc(/C=C/c2nc3ccccc3c(=O)n2-c2cccc(S(N)(=O)=O)c2)cc1` [compound 113], in series [3] (5 mg/kg iv), the “clearance relative to hepatic blood flow” value was above 10%. Consider `N#Cc1ccc(/C=C/c2nc3ccccc3c(=O)n2-c2cccc(S(N)(=O)=O)c2)cc1` [compound 94], for which, in series [1], the “increase in MIC” value is on record as at most 4 fold and the “antibacterial activity, active / inactive” value was “active”. In series [3] (5 mg/kg iv), the “clearance relative to hepatic blood flow” value is reported as above 10%.

For the molecule `N#Cc1ccc(/C=C/c2nc3ccccc3c(=O)n2-c2cc(O)cc(C(=O)O)c2)cc1` [compound 77], in series [1], the “antibacterial activity, active / inactive” value was “inactive”.

In the case of `N#Cc1ccc(/C=C/c2nc3ccccc3c(=O)n2-c2cc(C(=O)O)ccn2)cc1` [compound 84], in series [1], the “antibacterial activity in words” value is recorded as “loss of antibacterial property; also recorded: loss of activity”. Same read-out and setting: in the case of `COc1ccc(C(=O)O)cc1-n1c(/C=C/c2ccc(C#N)cc2)nc2ccccc2c1=O` [compound 79] it was “loss of antibacterial property”. Take `O=C(O)c1cccc(-n2c(CCc3ccc(F)cc3)nc3ccccc3c2=O)c1` [compound 115]: the “increase in MIC” value in series [1] is at most 4 fold. Regarding `C#Cc1ccc(/C=C/c2nc3ccccc3c(=O)n2-c2cccc(C(=O)O)c2)cc1` [compound 57], in series [4], the PPB is given as 99.6 ± 0.04^h %. Besides, in series [1], the “antibacterial activity, active / inactive” value was “active”.

In the case of `N#Cc1ccc(/C=C/c2nc3ccccc3c(=O)n2-c2cc(C(=O)O)ccc2F)cc1` [compound 73, (E)-3-(5-Carboxy-2-fluorophenyl)-2-(4-cyanostyryl)-quinazolin-4(3H)-one], the “time-kill behaviour of compound alone” value in series [5] is recorded as “bacteriostatic”. Also, in series [6], the MIC is at most 4 µg/mL. Moreover, in series [1], the “increase in MIC” value was at most 4 fold and the “antibacterial activity, active / inactive” value is given as “active”. Also, the clearance in series [3] (female, ICR, mouse, plasma, iv, 10 mg/kg) was found to be 7.7 mL/min/kg. In series [3] (10 mg/kg iv), the “clearance relative to hepatic blood flow” value is reported as below 10%. For the molecule `N#Cc1ccc(/C=C/c2nc3ccccc3c(=O)n2-c2cccc(C(=O)O)c2)cc1` [compound 1, (E)-3-(3-Carboxyphenyl)-2-(4-cyanostyryl)quinazolin-4(3H)-one], in series [5], the “time-kill behaviour of compound alone” value was “bacteriostatic”. In addition, the CL in series [7] was 6.9 mL/min/kg. Further, in series [1], the “increase in MIC” value is given as at most 4 fold and the “antibacterial activity in words” value is given as “potent activity”. In the case of `N#Cc1ccc(/C=C/c2nc3ccccc3c(=O)n2-c2cc(C(=O)O)ccc2O)cc1` [compound 78], in series [1], the “antibacterial activity in words” value is reported as “loss of antibacterial property” and the “antibacterial activity, active / inactive” value is “inactive”. With `O=C(O)c1cccc(-n2c(/C=C/C3CC3)nc3ccccc3c2=O)c1` [compound 48], the “antibacterial activity in words” value in series [1] is “loss of activity”. Regarding `CC(=O)NS(=O)(=O)c1cccc(-n2c(/C=C/c3ccc(C#N)cc3)nc3ccccc3c2=O)c1` [compound 95], the “antibacterial activity, active / inactive” value in series [1] is “active”. On the same count and under the same terms, in the case of `O=C(O)c1cccc(-n2c(/C=C/c3ccc(I)cc3)nc3ccccc3c2=O)c1` [compound 59] it was “active”. Take `N#Cc1ccc(/C=C/c2nc3ccccc3c(=O)n2-c2cccc(CNC(=O)C(F)(F)F)c2)cc1` [compound 99]: the “antibacterial activity, active / inactive” value in series [1] is “active”. With `N#Cc1ccc(/C=C/c2nc3ccccc3c(=O)n2-c2cccc(C(=O)O)n2)cc1` [compound 83], in series [1], the “antibacterial activity in words” value is “loss of antibacterial property; also recorded: loss of activity”. `O=C(O)c1cccc(-n2c(/C=C/c3ccc(Cl)cc3)nc3ccccc3c2=O)c1` [compound 58]: in series [1], the “increase in MIC” value is on record as at most 4 fold and the “antibacterial activity, active / inactive” value is reported as “active”. For `N#Cc1ccc(/C=C/c2nc3ccccc3c(=O)n2-c2cccc(NC(=O)C(F)(F)F)c2)cc1` [compound 88], the “antibacterial activity, active / inactive” value in series [1] is given as “active”. For `N#Cc1ccc(/C=C/c2nc3ccccc3c(=O)n2-c2cccc(NC(=O)NCc3cnc[nH]3)c2)cc1` [compound 92], the “antibacterial activity in words” value in series [1] is “detrimental to the activity”.

As for `N#Cc1ccc(/C=C/c2nc3ccccc3c(=O)n2-c2cccc(N)c2)cc1` [compound 111], in series [1], the “antibacterial activity in words” value is “potent activity”. On the same count and under the same terms, in the case of `N#Cc1ccc(/C=C/c2nc3ccccc3c(=O)n2-c2cccc(C(=O)O)c2O)cc1` [compound 81] it was “loss of antibacterial property”.

For the molecule `N#Cc1ccc(/C=C/c2nc3ccccc3c(=O)n2-c2cc(C(=O)O)ccc2Cl)cc1` [compound 74], in series [1], the “antibacterial activity in words” value is given as “retained acceptable MIC values” and the “antibacterial activity, active / inactive” value was “active”. Regarding `N#Cc1ccc(/C=C/c2nc3ccccc3c(=O)n2-c2cccc(NC(=O)NCCc3cnc[nH]3)c2)cc1` [compound 93], in series [1], the “antibacterial activity in words” value was “detrimental to the activity”.

Values taken from article PMC7720656 (Journal of medicinal chemistry, 2020).
